Data: ChEMBL document CHEMBL1142136, “Contribution of target gene mutations and efflux to decreased susceptibility of Salmonella enterica serovar typhimurium to fluoroquinolones and other antimicrobials” (2007)
Values after ≈ are worked out from the molar mass of the structure shown.

Columns and labels:
Type in all cases: functional, Salmonella enterica subsp. enterica serovar Typhimurium
[1] = test system: Salmonella typhimurium; experiment: Antimicrobial activity against Salmonella enterica serovar Typhimurium S21
Summary of the method: (§1)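 MICs measured by broth microdilution on the Sensititre automated system and interpreted by CLSI broth microdilution standards. Ciprofloxacin was also tested by agar dilution, widening the range to 0.0075–128 μg/ml. Quality control strains were E. coli ATCC 25922 and 35218, E. faecalis ATCC 29212, S. aureus ATCC 29213 and P. aeruginosa ATCC 27853.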

[2] = test system: Salmonella typhimurium; experiment: Antimicrobial activity against Salmonella enterica serovar Typhimurium S21 gyrA+; summary of the method: as §1
[3] = test system: Salmonella typhimurium; experiment: Antimicrobial activity against Salmonella enterica serovar Typhimurium S21 acrAB::Kan
Summary of the method: (§2)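 MICs by automated broth microdilution panels, interpreted to CLSI broth microdilution standards. Ciprofloxacin additionally tested by agar dilution across 0.0075 to 128 μg/ml. Quality control strains: E. coli ATCC 25922 and 35218, Enterococcus faecalis ATCC 29212, S. aureus ATCC 29213, P. aeruginosa ATCC 27853. Test strains are kanamycin-marked deletion mutants of ground-beef isolate S21.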

[4] = test system: Salmonella typhimurium; experiment: Antimicrobial activity against Salmonella enterica serovar Typhimurium S21 tolC::Kan; summary of the method: as §2
[5] = test system: Salmonella typhimurium; experiment: Antimicrobial activity against Salmonella enterica serovar Typhimurium S21-1 GyrA S83F mutant; summary of the method: as §1
[6] = test system: Salmonella typhimurium; experiment: Antimicrobial activity against Salmonella enterica serovar Typhimurium S21-1 gyrA+; summary of the method: as §1
[7] = test system: Salmonella typhimurium; experiment: Antimicrobial activity against Salmonella enterica serovar Typhimurium GyrA S21-1 acrAB::Kan with GyrA S83F mutation; summary of the method: as §1
[8] = test system: Salmonella typhimurium; experiment: Antimicrobial activity against Salmonella enterica serovar Typhimurium S21-1 tolC::Kan with GyrA S83F mutation; summary of the method: as §1
[9] = test system: Salmonella typhimurium; experiment: Antimicrobial activity against Salmonella enterica serovar Typhimurium S21-2 with GyrA S83F, ParC S80I mutation; summary of the method: as §1
[10] = test system: Salmonella typhimurium; experiment: Antimicrobial activity against Salmonella enterica serovar Typhimurium S21-2 gyrA+ with ParC S80I mutation; summary of the method: as §1
[11] = test system: Salmonella typhimurium; experiment: Antimicrobial activity against Salmonella enterica serovar Typhimurium S21-2 acrAB::Kan with GyrA S83F, ParC S80I mutation; summary of the method: as §1
[12] = test system: Salmonella typhimurium; experiment: Antimicrobial activity against Salmonella enterica serovar Typhimurium S21-2 tolC::Kan with GyrA S83F, ParC S80I mutation; summary of the method: as §1
[13] = test system: Salmonella typhimurium; experiment: Antimicrobial activity against Salmonella enterica serovar Typhimurium S21-3 with GyrA S83F, ParC S80I mutation; summary of the method: as §1
[14] = test system: Salmonella typhimurium; experiment: Antimicrobial activity against Salmonella enterica serovar Typhimurium S21-3 gyrA+ with ParC S80I mutation; summary of the method: as §1
[15] = test system: Salmonella typhimurium; experiment: Antimicrobial activity against Salmonella enterica serovar Typhimurium S21-3 acrAB::Kan with GyrA S83F, ParC S80I mutation; summary of the method: as §1
[16] = test system: Salmonella typhimurium; experiment: Antimicrobial activity against Salmonella enterica serovar Typhimurium CHS14 gyrA+ with GyrA D87G mutation; summary of the method: as §1
[17] = test system: Salmonella typhimurium; experiment: Antimicrobial activity against Salmonella enterica serovar Typhimurium CHS14 acrAB::Kan with GyrA D87G mutation; summary of the method: as §1
[18] = test system: Salmonella typhimurium; experiment: Antimicrobial activity against Salmonella enterica serovar Typhimurium CHS14 tolC::Kan with GyrA D87G mutant; summary of the method: as §1
[19] = test system: Salmonella typhimurium; experiment: Antimicrobial activity against Salmonella enterica serovar Typhimurium CHS18 with GyrA S38F mutation; summary of the method: as §1
[20] = test system: Salmonella typhimurium; experiment: Antimicrobial activity against Salmonella enterica serovar Typhimurium CHS18 gyrA+ with GyrA S38F mutation; summary of the method: as §1
[21] = test system: Salmonella typhimurium; experiment: Antimicrobial activity against Salmonella enterica serovar Typhimurium CHS18 acrAB::Kan with GyrA S38F mutation; summary of the method: as §1
[22] = test system: Salmonella typhimurium; experiment: Antimicrobial activity against Salmonella enterica serovar Typhimurium CHS18 tolC::Kan with GyrA S38F mutation; summary of the method: as §1
[23] = test system: Salmonella typhimurium; experiment: Antimicrobial activity against Salmonella enterica serovar Typhimurium S21-4 acrAB::Kan with GyrA S83F, ParC S80I mutation; summary of the method: as §1
[24] = test system: Salmonella typhimurium; experiment: Antimicrobial activity against Salmonella enterica serovar Typhimurium S21-3 tolC::Kan with GyrA S83F, ParC S80I mutation; summary of the method: as §1
[25] = test system: Salmonella typhimurium; experiment: Antimicrobial activity against Salmonella enterica serovar Typhimurium S21-4 with GyrA S83F, ParC S80I mutation; summary of the method: as §1
[26] = test system: Salmonella typhimurium; experiment: Antimicrobial activity against Salmonella enterica serovar Typhimurium S21-4 gyrA+ with ParC S80I mutation; summary of the method: as §1
[27] = test system: Salmonella typhimurium; experiment: Antimicrobial activity against Salmonella enterica serovar Typhimurium S21-4 tolC::Kan with GyrA S83F, ParC S80I mutation; summary of the method: as §1
[28] = test system: Salmonella typhimurium; experiment: Antimicrobial activity against Salmonella enterica serovar Typhimurium CS1 with GyrA S83F, D87N, ParC S80I mutation; summary of the method: as §1
[29] = test system: Salmonella typhimurium; experiment: Antimicrobial activity against Salmonella enterica serovar Typhimurium CS1 gyrA+ with GyrA S83F, D87N, ParC S80I mutation; summary of the method: as §1
[30] = test system: Salmonella typhimurium; experiment: Antimicrobial activity against Salmonella enterica serovar Typhimurium CS1 acrAB::Kan with GyrA S83F, D87N, ParC S80I mutation; summary of the method: as §1
[31] = test system: Salmonella typhimurium; experiment: Antimicrobial activity against Salmonella enterica serovar Typhimurium CS1 tolC::Kan with GyrA S83F, D87N, ParC S80I mutation; summary of the method: as §1
[32] = test system: Salmonella typhimurium; experiment: Antimicrobial activity against Salmonella enterica serovar Typhimurium CS3 with GyrA S83F, D87N, ParC S80I mutation; summary of the method: as §1
[33] = test system: Salmonella typhimurium; experiment: Antimicrobial activity against Salmonella enterica serovar Typhimurium CS3 gyrA+ with GyrA S83F, D87N, ParC S80I mutation; summary of the method: as §1
[34] = test system: Salmonella typhimurium; experiment: Antimicrobial activity against Salmonella enterica serovar Typhimurium CS3 acrAB::Kan with GyrA S83F, D87N, ParC S80I mutation; summary of the method: as §1
[35] = test system: Salmonella typhimurium; experiment: Antimicrobial activity against Salmonella enterica serovar Typhimurium CS3 tolC::Kan with GyrA S83F, D87N, parC S80I mutation; summary of the method: as §1
[36] = test system: Salmonella typhimurium; experiment: Antimicrobial activity against Salmonella enterica serovar Typhimurium CS9 with GyrA S83F, D87N, ParC S80I mutation; summary of the method: as §1
[37] = test system: Salmonella typhimurium; experiment: Antimicrobial activity against Salmonella enterica serovar Typhimurium CS9 gyrA+ with GyrA S83F, D87N, ParC S80I mutation; summary of the method: as §1
[38] = test system: Salmonella typhimurium; experiment: Antimicrobial activity against Salmonella enterica serovar Typhimurium CS9 acrAB::Kan with GyrA S83F, D87N, ParC S80I mutation; summary of the method: as §1
[39] = test system: Salmonella typhimurium; experiment: Antimicrobial activity against Salmonella enterica serovar Typhimurium CS9 tolC::Kan with GyrA S83F, D87N, ParC S80I mutation; summary of the method: as §1
[40] = test system: Salmonella typhimurium; experiment: Antimicrobial activity against Salmonella enterica serovar Typhimurium CHS14 with GyrA D87G mutation; summary of the method: as §1
[41] = test system: Salmonella typhimurium; experiment: Antimicrobial activity against Salmonella enterica serovar Typhimurium CHS38 with GyrA D87G mutation; summary of the method: as §1
[42] = test system: Salmonella typhimurium; experiment: Antimicrobial activity against Salmonella enterica serovar Typhimurium CHS38 gyrA+ with GyrA D87G mutation; summary of the method: as §1
[43] = test system: Salmonella typhimurium; experiment: Antimicrobial activity against Salmonella enterica serovar Typhimurium CHS38 acrAB::Kan with GyrA D87G mutation; summary of the method: as §1
[44] = test system: Salmonella typhimurium; experiment: Antimicrobial activity against Salmonella enterica serovar Typhimurium CHS38 tolC::Kan with GyrA D87G mutation; summary of the method: as §1

O=C(O)c1cn(-c2ccc(F)cc2)c2cc(N3CCNCC3)c(F)cc2c1=O [SARAFLOXACIN]
MIC [1]: 0.03 µg/mL (≈ 0.0778 µM) | MIC [2]: 0.03 µg/mL (≈ 0.0778 µM) | MIC [3]: < 0.015 µg/mL | MIC [4]: < 0.015 µg/mL | MIC [5]: 1 µg/mL (≈ 2.59 µM) | MIC [6]: 0.03 µg/mL (≈ 0.0778 µM) | MIC [7]: 0.12 µg/mL (≈ 0.311 µM) | MIC [8]: 0.12 µg/mL (≈ 0.311 µM) | MIC [9]: 8 µg/mL (≈ 20.8 µM) | MIC [10]: 0.25 µg/mL (≈ 0.649 µM) | MIC [11]: 0.5 µg/mL (≈ 1.3 µM) | MIC [12]: 0.5 µg/mL (≈ 1.3 µM) | MIC [13]: > 16 µg/mL | MIC [14]: 1 µg/mL (≈ 2.59 µM) | MIC [15]: 0.5 µg/mL (≈ 1.3 µM) | MIC [16]: 0.03 µg/mL (≈ 0.0778 µM) | MIC [17]: < 0.015 µg/mL | MIC [18]: < 0.015 µg/mL | MIC [19]: 0.25 µg/mL (≈ 0.649 µM) | MIC [20]: 0.06 µg/mL (≈ 0.156 µM) | MIC [21]: 0.03 µg/mL (≈ 0.0778 µM) | MIC [22]: 0.03 µg/mL (≈ 0.0778 µM) | MIC [23]: 0.5 µg/mL (≈ 1.3 µM) | MIC [24]: 0.5 µg/mL (≈ 1.3 µM) | MIC [25]: > 16 µg/mL | MIC [26]: 2 µg/mL (≈ 5.19 µM) | MIC [27]: 0.5 µg/mL (≈ 1.3 µM) | MIC [28]: 16 µg/mL (≈ 41.5 µM) | MIC [29]: 0.06 µg/mL (≈ 0.156 µM) | MIC [30]: 4 µg/mL (≈ 10.4 µM) | MIC [31]: 4 µg/mL (≈ 10.4 µM) | MIC [32]: 16 µg/mL (≈ 41.5 µM) | MIC [33]: 0.06 µg/mL (≈ 0.156 µM) | MIC [34]: 4 µg/mL (≈ 10.4 µM) | MIC [35]: 4 µg/mL (≈ 10.4 µM) | MIC [36]: > 16 µg/mL | MIC [37]: 0.03 µg/mL (≈ 0.0778 µM) | MIC [38]: 4 µg/mL (≈ 10.4 µM) | MIC [39]: 4 µg/mL (≈ 10.4 µM) | MIC [40]: 0.25 µg/mL (≈ 0.649 µM) | MIC [41]: 0.12 µg/mL (≈ 0.311 µM) | MIC [42]: < 0.015 µg/mL | MIC [43]: 0.03 µg/mL (≈ 0.0778 µM) | MIC [44]: < 0.015 µg/mL
